Measurements reported in ChEMBL document CHEMBL2311247, “Antimicrobial activity of various 4- and 5-substituted 1-phenylnaphthalenes” (2013).
Converted amounts (≈) assume the structure as drawn. The source made the active and inactive calls. No cut-off for these calls is given here.

Assays:
[1] = system: Enterococcus faecalis; experiment: Antibacterial activity against vancomycin-resistant Enterococcus faecalis ATCC 51575 assessed as growth inhibition after 24 hrs by CLSI broth microdilution method; type: functional; conditions: ATCC 51575, 24 h
Procedure, shortened: (§1)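 Run per CLSI broth microdilution. Log-phase E. faecalis at 10⁵ CFU/mL in brain-heart infusion broth with 2-fold serial dilutions (64 to 0.031 µg/mL), incubated aerobically 24 h at 37 °C. Growth is measured by OD₆₀₀, and MIC is the lowest concentration inhibiting growth by ≥90%.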

[2] = system: Enterococcus faecalis; experiment: Antibacterial activity against vancomycin-sensitive Enterococcus faecalis ATCC 19433 assessed as growth inhibition after 24 hrs by CLSI broth microdilution method; type: functional; conditions: ATCC 19433, 24 h; procedure, shortened: as §1
[3] = system: Staphylococcus aureus; experiment: Antibacterial activity against methicillin-resistant Staphylococcus aureus ATCC 33591 assessed as growth inhibition after 24 hrs by CLSI broth microdilution method; type: functional; conditions: ATCC 33591, 24 h
Procedure, shortened: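 CLSI broth microdilution. Log-phase bacteria at 10⁵ CFU/mL are added to 2-fold serial dilutions from 64 to 0.031 µg/mL in cation-adjusted Mueller-Hinton broth with 2% NaCl. Plates are incubated aerobically for 24 h at 37 °C and growth is read as OD₆₀₀. MIC is the lowest concentration giving ≥90% growth inhibition.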

[4] = system: Staphylococcus aureus; experiment: Antibacterial activity against methicillin-sensitive Staphylococcus aureus 8325-4 assessed as growth inhibition after 24 hrs by CLSI broth microdilution method; type: functional; conditions: 8325-4, 24 h
Procedure, shortened: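 MSSA strain 8325-4; log-phase inoculum at 10⁵ CFU/mL. 2-fold serial dilutions, 64 to 0.031 µg/mL, in cation-adjusted Mueller-Hinton broth. Aerobic incubation, 24 h, 37 °C. Growth read as OD₆₀₀. MIC is the lowest concentration giving ≥90% growth inhibition.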

[5] = target: T1, Cell division protein FtsZ (Staphylococcus aureus) (UniProt P0A031); experiment: Stimulation of Staphylococcus aureus ATCC 33591-D FtsZ polymerization expressed in Escherichia coli BL21 (DE3) assessed as inhibition of FtsZ Z-ring formation at 40 ug/mL measured for 300 mins by microtiter plate-based turbidity assay
T1 sequence (whole entry): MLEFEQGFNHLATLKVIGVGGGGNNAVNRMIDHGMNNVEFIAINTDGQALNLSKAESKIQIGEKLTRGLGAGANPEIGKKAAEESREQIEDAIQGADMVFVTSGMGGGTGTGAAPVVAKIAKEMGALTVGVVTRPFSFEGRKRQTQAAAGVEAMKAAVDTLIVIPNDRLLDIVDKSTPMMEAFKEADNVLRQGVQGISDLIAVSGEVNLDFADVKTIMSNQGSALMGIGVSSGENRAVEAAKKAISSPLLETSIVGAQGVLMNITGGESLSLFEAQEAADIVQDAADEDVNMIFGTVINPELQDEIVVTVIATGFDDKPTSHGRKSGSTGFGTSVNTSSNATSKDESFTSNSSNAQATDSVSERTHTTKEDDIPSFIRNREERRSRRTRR
Procedure, shortened: (§2)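 SaFtsZ expressed in E. coli BL21 (DE3) under 1 mM IPTG induction for 3 h at 37 °C. Purified by MonoQ anion exchange then Superdex-200, about 90% pure. Turbidity assay at 25 °C in 50 mM Tris·HCl pH 7.4, 50 mM KCl, 2 mM magnesium acetate, 1 mM GTP. Compound at 40 µg/mL. Reaction started with 10 µM protein (final). A₃₄₀ monitored continuously for 300 min.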

[6] = target: T1, Cell division protein FtsZ (Staphylococcus aureus); experiment: Stimulation of Staphylococcus aureus ATCC 33591-D FtsZ polymerization expressed in Escherichia coli BL21 (DE3) assessed as inhibition of FtsZ Z-ring formation at 40 ug/mL by microtiter plate-based turbidity assay; conditions: TDE = time-dependent effect; procedure, shortened: as §2

## NC(N)=NCc1cccc2c(-c3ccc(C4CC4)cc3)cccc12
[1]
  MIC: 8 µg/mL (≈ 25.4 µM)
[2]
  MIC: 8 µg/mL (≈ 25.4 µM)
[3]
  MIC: 8 µg/mL (≈ 25.4 µM)
[4]
  MIC: 1 µg/mL (≈ 3.17 µM)

## NCCc1cccc2c(-c3ccc(C(F)(F)F)cc3O)cccc12
[1]
  MIC: 16 µg/mL (≈ 48.3 µM)
[2]
  MIC: 16 µg/mL (≈ 48.3 µM)
[3]
  MIC: 16 µg/mL (≈ 48.3 µM)
[4]
  MIC: 8 µg/mL (≈ 24.1 µM)

## Cc1onc(-c2ccccc2)c1C(=O)N[C@@H]1C(=O)N2[C@@H]1SC(C)(C)[C@@H]2C(=O)O [OXACILLIN]
[1]
  MIC: > 64 µg/mL
[2]
  MIC: 8 µg/mL (≈ 19.9 µM)
[3]
  MIC: > 64 µg/mL
[4]
  MIC: 0.06 µg/mL (≈ 0.149 µM)

## CN(C)[C@@H]1C(O)=C(C(N)=O)C(=O)[C@@]2(O)C(O)=C3C(=O)c4c(O)cccc4[C@@](C)(O)[C@H]3C[C@@H]12 [TETRACYCLINE]
[1]
  MIC: > 64 µg/mL
[2]
  MIC: 0.5 µg/mL (≈ 1.13 µM)
[3]
  MIC: 64 µg/mL (≈ 144 µM)
[4]
  MIC: 0.06 µg/mL (≈ 0.135 µM)

## CC(C)(C)c1ccc(-c2cccc3c(CCN=C(N)N)cccc23)cc1
[1]
  MIC: 2 µg/mL (≈ 5.79 µM)
[2]
  MIC: 2 µg/mL (≈ 5.79 µM)
[3]
  MIC: 2 µg/mL (≈ 5.79 µM)
[4]
  MIC: 1 µg/mL (≈ 2.89 µM)

## CCC[C@@H]1C[C@@H](C(=O)N[C@@H]([C@H]2O[C@H](SC)[C@H](O)[C@@H](O)[C@H]2O)[C@H](C)Cl)N(C)C1 [CLINDAMYCIN]
[1]
  MIC: > 64 µg/mL
[2]
  MIC: 2 µg/mL (≈ 4.71 µM)
[3]
  MIC: > 64 µg/mL
[4]
  MIC: 0.03 µg/mL (≈ 0.0706 µM)

## CC(C)(C)c1ccc(-c2cccc3c(CN)cccc23)cc1
[1]
  MIC: 8 µg/mL (≈ 27.6 µM)
[2]
  MIC: 8 µg/mL (≈ 27.6 µM)
[3]
  MIC: 4 µg/mL (≈ 13.8 µM)
[4]
  MIC: 4 µg/mL (≈ 13.8 µM)

## NC(N)=NCc1cccc2c(-c3ccc(Cl)cc3)cccc12
[1]
  MIC: 8 µg/mL (≈ 25.8 µM)
[2]
  MIC: 8 µg/mL (≈ 25.8 µM)
[3]
  MIC: 8 µg/mL (≈ 25.8 µM)
[4]
  MIC: 2 µg/mL (≈ 6.46 µM)

## COc1cc(C(F)(F)F)ccc1-c1cccc2c(CCN)cccc12
[1]
  MIC: 8 µg/mL (≈ 23.2 µM)
[2]
  MIC: 8 µg/mL (≈ 23.2 µM)
[3]
  MIC: 16 µg/mL (≈ 46.3 µM)
[4]
  MIC: 8 µg/mL (≈ 23.2 µM)

## CC[C@H]1OC(=O)[C@H](C)[C@@H](O[C@H]2C[C@@](C)(OC)[C@@H](O)[C@H](C)O2)[C@H](C)[C@@H](O[C@@H]2O[C@H](C)C[C@H](N(C)C)[C@H]2O)[C@](C)(O)C[C@@H](C)C(=O)[C@H](C)[C@@H](O)[C@]1(C)O [ERYTHROMYCIN]
[1]
  MIC: > 64 µg/mL
[2]
  MIC: 1 µg/mL (≈ 1.36 µM)
[3]
  MIC: > 64 µg/mL
[4]
  MIC: 0.13 µg/mL (≈ 0.177 µM)

## CC(C)(C)c1ccc(-c2cccc3c(CC(=N)N)cccc23)cc1
[1]
  MIC: 8 µg/mL (≈ 25.3 µM)
[2]
  MIC: 4 µg/mL (≈ 12.6 µM)
[3]
  MIC: 4 µg/mL (≈ 12.6 µM)
[4]
  MIC: 4 µg/mL (≈ 12.6 µM)

## COc1cc(C(F)(F)F)ccc1-c1cccc2c(CN=C(N)N)cccc12
[1]
  MIC: 4 µg/mL (≈ 10.7 µM)
[2]
  MIC: 4 µg/mL (≈ 10.7 µM)
[3]
  MIC: 8 µg/mL (≈ 21.4 µM)
[4]
  MIC: 2 µg/mL (≈ 5.36 µM)

## CC(C)(C)c1ccc(-c2ccc(CN)c3ccccc23)cc1
[1]
  MIC: 8 µg/mL (≈ 27.6 µM)
[2]
  MIC: 8 µg/mL (≈ 27.6 µM)
[3]
  MIC: 8 µg/mL (≈ 27.6 µM)
[4]
  MIC: 4 µg/mL (≈ 13.8 µM)

## COc1cc(C(F)(F)F)ccc1-c1cccc2c(CCN=C(N)N)cccc12
[1]
  MIC: 4 µg/mL (≈ 10.3 µM)
[2]
  MIC: 4 µg/mL (≈ 10.3 µM)
[3]
  MIC: 8 µg/mL (≈ 20.7 µM)
[4]
  MIC: 2 µg/mL (≈ 5.16 µM)

## NC(N)=NCc1cccc2c(-c3ccc(Br)cc3)cccc12
[1]
  MIC: 8 µg/mL (≈ 22.6 µM)
[2]
  MIC: 8 µg/mL (≈ 22.6 µM)
[3]
  MIC: 8 µg/mL (≈ 22.6 µM)
[4]
  MIC: 2 µg/mL (≈ 5.65 µM)

## CC(C)(C)c1ccc(-c2ccc(CN=C(N)N)c3ccccc23)cc1
[1]
  MIC: 2 µg/mL (≈ 6.03 µM)
[2]
  MIC: 2 µg/mL (≈ 6.03 µM)
[3]
  MIC: 2 µg/mL (≈ 6.03 µM)
[4]
  MIC: 2 µg/mL (≈ 6.03 µM)

## CC(C)(C)c1ccc(-c2cccc3c(CCN)cccc23)cc1
[5]
  inhibition: inactive
[6]
  inhibition: tde
[1]
  MIC: 4 µg/mL (≈ 13.2 µM)
[2]
  MIC: 2 µg/mL (≈ 6.59 µM)
[3]
  MIC: 4 µg/mL (≈ 13.2 µM)
[4]
  MIC: 2 µg/mL (≈ 6.59 µM)

## C[n+]1cc2c3c(ccc2c2ccc4cc5c(cc4c21)OCO5)OCO3 [SANGUINARIUM]
[1]
  MIC: 16 µg/mL
[2]
  MIC: 8 µg/mL
[3]
  MIC: 2 µg/mL
[4]
  MIC: 2 µg/mL

## COc1ccc2c(c[n+](C)c3c4cc5c(cc4ccc23)OCO5)c1OC [CHELERYTHRINE]
[1]
  MIC: 32 µg/mL
[2]
  MIC: 32 µg/mL
[3]
  MIC: 4 µg/mL
[4]
  MIC: 4 µg/mL

## CC(C)(C)c1ccc(-c2ccc(CCN=C(N)N)c3ccccc23)cc1
[1]
  MIC: 4 µg/mL (≈ 11.6 µM)
[2]
  MIC: 2 µg/mL (≈ 5.79 µM)
[3]
  MIC: 4 µg/mL (≈ 11.6 µM)
[4]
  MIC: 2 µg/mL (≈ 5.79 µM)

## CC(C)(C)c1ccc(-c2cccc3c(CN=C(N)N)cccc23)cc1
[5]
  inhibition: inactive
[6]
  inhibition: tde
[1]
  MIC: 4 µg/mL (≈ 12.1 µM)
[2]
  MIC: 2 µg/mL (≈ 6.03 µM)
[3]
  MIC: 2 µg/mL (≈ 6.03 µM)
[4]
  MIC: 0.5 µg/mL (≈ 1.51 µM)

## NC(N)=NCc1cccc2c(-c3ccc(C(F)(F)F)cc3)cccc12
[1]
  MIC: 16 µg/mL (≈ 46.6 µM)
[2]
  MIC: 8 µg/mL (≈ 23.3 µM)
[3]
  MIC: 8 µg/mL (≈ 23.3 µM)
[4]
  MIC: 2 µg/mL (≈ 5.82 µM)

## N=C(N)Cc1cccc2c(-c3ccc(C(F)(F)F)cc3)cccc12
[1]
  MIC: 8 µg/mL (≈ 24.4 µM)
[2]
  MIC: 4 µg/mL (≈ 12.2 µM)
[3]
  MIC: 8 µg/mL (≈ 24.4 µM)
[4]
  MIC: 4 µg/mL (≈ 12.2 µM)

## CN[C@H](CC(C)C)C(=O)N[C@H]1C(=O)N[C@@H](CC(N)=O)C(=O)N[C@H]2C(=O)N[C@H]3C(=O)N[C@H](C(=O)N[C@H](C(=O)O)c4cc(O)cc(O)c4-c4cc3ccc4O)[C@H](O)c3ccc(c(Cl)c3)Oc3cc2cc(c3O[C@@H]2O[C@H](CO)[C@@H](O)[C@H](O)[C@H]2O[C@H]2C[C@](C)(N)[C@H](O)[C@H](C)O2)Oc2ccc(cc2Cl)[C@H]1O [VANCOMYCIN]
[1]
  MIC: > 64 µg/mL
[2]
  MIC: 1 µg/mL (≈ 0.69 µM)

## NC(N)=NCCc1cccc2c(-c3ccc(C(F)(F)F)cc3)cccc12
[1]
  MIC: 4 µg/mL (≈ 11.2 µM)
[2]
  MIC: 4 µg/mL (≈ 11.2 µM)
[3]
  MIC: 4 µg/mL (≈ 11.2 µM)
[4]
  MIC: 1 µg/mL (≈ 2.8 µM)

## CC(C)(C)c1ccc(-c2ccc(CCN)c3ccccc23)cc1
[1]
  MIC: 4 µg/mL (≈ 13.2 µM)
[2]
  MIC: 4 µg/mL (≈ 13.2 µM)
[3]
  MIC: 4 µg/mL (≈ 13.2 µM)
[4]
  MIC: 4 µg/mL (≈ 13.2 µM)
